Measured values reported in ChEMBL document CHEMBL4387738 (Bioorg Med Chem Lett, 2019).
pIC50: −log10 of the molar value. Activity calls are given as the source filed them. No cut-off for these calls is given here.

Assays:
HCT-116 [1] = assay: Induction of apoptosis in human HCT116 cells assessed as late apoptotic cells at 5 to 25 uM incubated for 24 hrs by Annexin-V-FITC/propidium iodide staining based flow cytometric method relative to taxol; assay type: functional, cell-based
How it was run: (§1)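 HCT116 cells exposed to 5, 10 or 25 μM for 24 h, then stained with annexin V and propidium iodide and analysed by flow cytometry. DMSO was the negative control and Taxol the apoptosis control. Total apoptosis counted all annexin V-positive cells, early apoptosis was annexin V-positive/PI-negative, and late apoptosis was annexin V/PI double-positive.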

[2] = molecular target: Endoplasmic reticulum chaperone BiP (Homo sapiens) (UniProt P11021); assay: Inhibition of GRP78 (26 to 636 residues) (unknown origin) expressed in Escherichia coli BL21 DE3 cells pre-incubated for 10 mins before FITC-NRLLLTG fluorescent peptide addition in presence of 20 uM ADP followed by further incubation for 2 hrs by fluorescence polarization assay
How it was run: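 Fluorescence polarization competition assay in 384-well format. Full-length GRP78 (0.75 μM) was held in the ADP-bound closed state with FITC-NRLLLTG (100 nM), and loss of polarization was read. DMSO was the negative control and heat-denatured GRP78 the positive control. IC50 was taken from a 10-point dose response.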

[3] = Inhibition of bacterial DnaK pre-incubated for 10 mins before FITC-NRLLLTG fluorescent peptide addition in presence of 20 uM ADP followed by further incubation for 2 hrs by fluorescence polarization assay; set-up: species or system Bacteria
How it was run: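 Repeat of the GRP78 fluorescence-polarization substrate-binding assay with the bacterial HSP70 DnaK in place of GRP78. The FITC-NRLLLTG peptide binds the substrate-binding domain in the ADP-bound closed state, raising polarization; inhibitors keep polarization low. Compound was tested in dose response and the IC50 derived. DnaK construct and concentration are not given.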

HCT-116 [4] = assay: Induction of apoptosis in human HCT116 cells assessed as increase in early apoptotic cells at 5 to 25 uM incubated for 24 hrs by Annexin-V-FITC/propidium iodide staining based flow cytometric method relative to taxol; assay type: functional, cell-based; how it was run: as §1
HCT-116 [5] = assay: Induction of apoptosis in human HCT116 cells assessed as apoptotic cells at 10 uM incubated for 24 hrs by Annexin-V-FITC/propidium iodide staining based flow cytometric method relative to taxol; assay type: functional, cell-based; how it was run: as §1
HCT-116 [6] = assay: Induction of apoptosis in human HCT116 cells assessed as increase in apoptotic cells at 25 uM incubated for 24 hrs by Annexin-V-FITC/propidium iodide staining based flow cytometric method relative to taxol; assay type: functional, cell-based; how it was run: as §1
HCT-116 [7] = assay: Induction of apoptosis in human HCT116 cells at 5 to 25 uM incubated for 24 hrs by Annexin-V-FITC/propidium iodide staining based flow cytometric method; assay type: functional, cell-based; how it was run: as §1
HCT-116 [8] = assay: Induction of apoptosis in human HCT116 cells 25 uM incubated for 16 to 48 hrs by Annexin-V-FITC/propidium iodide staining based flow cytometric method; assay type: functional, cell-based; conditions: TDE = time-dependent effect
How it was run: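 Time course in HCT116 cells. After treatment, cells were stained with annexin V and propidium iodide and analysed by flow cytometry. Early apoptosis was scored as annexin V+/PI−, late apoptosis as annexin V+/PI+. DMSO served as the negative control and Taxol as the apoptosis control.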

HCT-116 [9] = assay: Induction of autophagy in human HCT116 cells assessed as reduction in p62 level at 2 to 10 uM after 16 hrs by Western blot analysis
HCT-116 [10] = assay: Induction of autophagy in human HCT116 cells assessed as increase in LC3-2 level at 2 to 10 uM after 16 hrs by Western blot analysis
HCT-116 [11] = assay: Induction of autophagy in human HCT116 cells assessed as reduction in LC3-1 level at 2 to 10 uM after 16 hrs by Western blot analysis

Chain of Endoplasmic reticulum chaperone BiP (Homo sapiens) (P11021 whole entry, the tested form may be a part): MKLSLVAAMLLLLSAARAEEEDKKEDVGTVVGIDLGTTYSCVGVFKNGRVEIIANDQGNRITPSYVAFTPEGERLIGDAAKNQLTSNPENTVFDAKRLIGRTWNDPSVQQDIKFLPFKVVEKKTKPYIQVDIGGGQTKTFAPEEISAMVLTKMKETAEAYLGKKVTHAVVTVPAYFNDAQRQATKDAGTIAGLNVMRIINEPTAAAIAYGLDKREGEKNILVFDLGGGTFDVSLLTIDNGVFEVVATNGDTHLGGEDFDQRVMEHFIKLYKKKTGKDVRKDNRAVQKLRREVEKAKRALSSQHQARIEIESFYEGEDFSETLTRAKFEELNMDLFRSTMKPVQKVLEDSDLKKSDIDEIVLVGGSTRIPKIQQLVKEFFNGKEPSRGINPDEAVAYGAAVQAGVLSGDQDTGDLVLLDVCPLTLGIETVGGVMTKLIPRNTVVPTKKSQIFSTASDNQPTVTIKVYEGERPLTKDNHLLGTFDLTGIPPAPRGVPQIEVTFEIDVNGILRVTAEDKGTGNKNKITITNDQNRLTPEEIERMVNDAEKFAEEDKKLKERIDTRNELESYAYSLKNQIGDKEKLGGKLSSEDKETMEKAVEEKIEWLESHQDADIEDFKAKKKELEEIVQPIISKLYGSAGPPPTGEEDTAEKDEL

SMILES: CC(=O)O[C@H]1C(=O)[C@@]2(C)[C@H]([C@H](OC(=O)c3ccccc3)[C@]3(O)C[C@H](OC(=O)[C@H](O)[C@@H](NC(=O)c4ccccc4)c4ccccc4)C(C)=C1C3(C)C)[C@]1(OC(C)=O)CO[C@@H]1C[C@@H]2O
- Activity (HCT-116 [1]): Active

SMILES: Oc1c(Cl)cc(Cl)c(Cl)c1Sc1c(O)c(Cl)cc(Cl)c1Cl
- inhibition [2]: Active

SMILES: Oc1c(Cl)cc(Cl)cc1Cc1cc(Cl)cc(Cl)c1O
- inhibition [2]: Active

SMILES: Oc1c(Cl)cc(Cl)cc1Sc1cc(Cl)cc(Cl)c1O
- inhibition [2]: Active

SMILES: Oc1c(Cl)cc(Cl)c(Cl)c1Cc1c(O)c(Cl)cc(Cl)c1Cl [HEXACHLOROPHENE]
- inhibition [2]: Dose-dependent effect
- pIC50 [3]: 4.29
- Activity (HCT-116 [4]): Active
- Activity (HCT-116 [5]): Active
- Activity (HCT-116 [6]): Active
- Activity (HCT-116 [1]): Active
- Activity (HCT-116 [7]): Dose-dependent effect
- Activity (HCT-116 [8]): Tde
- Activity (HCT-116 [9]): Active
- Activity (HCT-116 [10]): Active
- Activity (HCT-116 [11]): Active
